pIC50: −log10 of the molar value. Converted amounts (≈) assume the structure as drawn.
System: not listed separately
Experiment: Thermodynamic solubility of compound in water measured after 15 mins RP-HPLC analysis
Type: physicochemical
Settings: read-out: Therm_solubility
`Cc1c(Cl)cccc1NC(=O)c1sc2nc3c(cc2c1N)CN(Cc1ccccc1)CC3` gave a solubility thermodynamic at 0.25 h of 0.77 µg/mL (≈ 1.66 µM).
For `CC(=O)c1cc2c(N)c(C(=O)Nc3cccc4c3OCCO4)sc2nc1C`, the solubility thermodynamic at 0.25 h was 0.26 µg/mL (≈ 0.678 µM).
With `Cc1nc2sc(C(=O)Nc3cccc4ccccc34)c(N)c2cc1C(C)O` (stereo not drawn) the solubility thermodynamic at 0.25 h was 2.21 µg/mL (≈ 5.85 µM).
Work on `COc1ccc(NC(=O)c2sc3nc(C)c(C(C)=O)cc3c2N)cc1` yielded a solubility thermodynamic at 0.25 h of 0.13 µg/mL (≈ 0.366 µM).
For `CC(=O)c1cc2c(N)c(C(=O)Nc3cccc(C)c3C)sc2nc1C`, the solubility thermodynamic at 0.25 h was 0.68 µg/mL (≈ 1.92 µM).
With `Nc1c(C(=O)Nc2cccc3ccccc23)sc2nc3c(cc12)CN(Cc1ccccc1)CC3` the solubility thermodynamic at 0.25 h was 3.97 µg/mL (≈ 8.55 µM).
In the case of `Cc1c(Cl)cccc1NC(=O)c1sc2nc3c(cc2c1N)CN(C)CC3`, the solubility thermodynamic at 0.25 h was 0.44 µg/mL (≈ 1.14 µM).
Work on `CC(=O)c1cc2c(N)c(C(=O)Nc3ccccc3C)sc2nc1C` yielded a solubility thermodynamic at 0.25 h of 1.49 µg/mL (≈ 4.39 µM).
`CC(=O)c1cc2c(N)c(C(=O)Nc3ccnc4ccccc34)sc2nc1C` showed a solubility thermodynamic at 0.25 h of 0.26 µg/mL (≈ 0.691 µM).
`COc1cccc(NC(=O)c2sc3nc(C)c(C(C)=O)cc3c2N)c1C` gave a solubility thermodynamic at 0.25 h of 1.52 µg/mL (≈ 4.11 µM).
With `CC(=O)c1cc2c(N)c(C(=O)Nc3cccc4ccccc34)sc2nc1C` the solubility thermodynamic at 0.25 h was 1.08 µg/mL (≈ 2.88 µM).
`CC(=O)c1cc2c(N)c(C(=O)Nc3cccc(Br)c3C)sc2nc1C` gave a solubility thermodynamic at 0.25 h of 1.15 µg/mL (≈ 2.75 µM).
Work on `Cc1c(Br)cccc1NC(=O)c1sc2nc3c(cc2c1N)CN(Cc1ccccc1)CC3` yielded a solubility thermodynamic at 0.25 h of 0.61 µg/mL (≈ 1.2 µM).
For `CC(=O)c1cc2c(N)c(C(=O)Nc3cccc(Cl)c3C)sc2nc1C`, the solubility thermodynamic at 0.25 h was 1.63 µg/mL (≈ 4.36 µM).
`Cc1c(NC(=O)c2sc3nc4c(cc3c2N)CN(Cc2ccccc2)CC4)cccc1C(F)(F)F` gave a solubility thermodynamic at 0.25 h of 1.31 µg/mL (≈ 2.64 µM).
Compound `Cc1c(Cl)cccc1NC(=O)c1sc2nc3c(cc2c1N)COCC3` has a solubility thermodynamic at 0.25 h of 1.15 µg/mL (≈ 3.08 µM).
Compound `CC(=O)c1cc2c(N)c(C(=O)Nc3ccccc3)sc2nc1C` has a solubility thermodynamic at 0.25 h of 3 µg/mL (≈ 9.22 µM).
Work on `Cc1cccc(NC(=O)c2sc3nc4c(cc3c2N)CN(Cc2ccccc2)CC4)c1C` yielded a solubility thermodynamic at 0.25 h of 1.72 µg/mL (≈ 3.89 µM).
Work on `Cc1nc2sc(C(=O)Nc3cccc(Cl)c3C)c(N)c2cc1C(C)O` (stereo not drawn) yielded a solubility thermodynamic at 0.25 h of 2.41 µg/mL (≈ 6.41 µM).

System: HCT-116
Experiment: Antiproliferative activity against human HCT-116 cells assessed as cell growth inhibition measured after 3 days by [3H]-thymidine incorporation assay
Type: functional, cell-based
Settings: not given
Outline: (§1)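 HCT116 and MDA-MB-231 cells from ATCC, seeded at 3000 cells/well, exposed to inhibitor for three days; 0.04 µCi 3H-thymidine added per well 5 h before harvest onto glass fibre filters, incorporation counted by scintillation and expressed relative to untreated controls. Triplicate wells, at least two independent experiments. Single-point screen at 1 µM; IC50 determined from varying concentrations.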
`Cc1c(Cl)cccc1NC(=O)c1sc2nc3c(cc2c1N)CN(Cc1ccccc1)CC3` gave a pIC50 of 6.71.
`Cc1nc2sc(C(=O)Nc3cccc4ccccc34)c(N)c2cc1C(C)O` (stereo not drawn) gave a pIC50 of 6.77.
In the case of `CC(=O)c1cc2c(N)c(C(=O)Nc3cccc(C)c3C)sc2nc1C`, the pIC50 was 6.37.
`Nc1c(C(=O)Nc2cccc3ccccc23)sc2nc3c(cc12)CN(Cc1ccccc1)CC3` gave a pIC50 of 6.19.
`CC(=O)c1cc2c(N)c(C(=O)Nc3cccc4ccccc34)sc2nc1C` gave a pIC50 of 6.23.
In the case of `CC(=O)c1cc2c(N)c(C(=O)Nc3cccc(Br)c3C)sc2nc1C`, the pIC50 was 6.74.
`Cc1c(Br)cccc1NC(=O)c1sc2nc3c(cc2c1N)CN(Cc1ccccc1)CC3` showed a pIC50 of 6.82.
`CC(=O)c1cc2c(N)c(C(=O)Nc3cccc(Cl)c3C)sc2nc1C` gave a pIC50 of 6.24.
`Cc1c(NC(=O)c2sc3nc4c(cc3c2N)CN(Cc2ccccc2)CC4)cccc1C(F)(F)F` gave a pIC50 of under 6.00.
In the case of `Cc1cccc(NC(=O)c2sc3nc4c(cc3c2N)CN(Cc2ccccc2)CC4)c1C`, the pIC50 was 6.70.
In the case of `Cc1nc2sc(C(=O)Nc3cccc(Cl)c3C)c(N)c2cc1C(C)O` (stereo not drawn), the pIC50 was 7.14.

System: not listed separately
Experiment: Stability in water measured after 15 mins RP-HPLC analysis
Type: physicochemical
Settings: buffer, 0.25 h
With `CC(=O)c1cc2c(N)c(C(=O)Nc3cccc4c3OCCO4)sc2nc1C` the Stabilty was “Unstable”.
With `Cc1c(Cl)cccc1NC(=O)c1sc2nc3c(cc2c1N)CN(C)CC3` the Stabilty was “Unstable”.
For `CC(=O)c1cc2c(N)c(C(=O)Nc3ccnc4ccccc34)sc2nc1C`, the Stabilty was “Unstable”.
With `Cc1c(Cl)cccc1NC(=O)c1sc2nc3c(cc2c1N)COCC3` the Stabilty was “Unstable”.

System: MDA-MB-231
Experiment: Antiproliferative activity against human MDA-MB-231 cells assessed as cell growth at 1 uM measured after 3 days by [3H]-thymidine incorporation assay relative to control
Type: functional
Settings: MDA-MB-231, 72 h, time 3 day, read-out: Activity
Outline: as §1
`Cc1c(Cl)cccc1NC(=O)c1sc2nc3c(cc2c1N)CN(Cc1ccccc1)CC3` gave a growth at 1 µM of 4%.
Compound `CC(=O)c1cc2c(N)c(C(=O)Nc3cccc4c3OCCO4)sc2nc1C` has a growth at 1 µM of 104%.
`Cc1nc2sc(C(=O)Nc3cccc4ccccc34)c(N)c2cc1C(C)O` (stereo not drawn) showed a growth at 1 µM of 9.9%.
In the case of `COc1ccc(NC(=O)c2sc3nc(C)c(C(C)=O)cc3c2N)cc1`, the growth at 1 µM was 84.6%.
Work on `CC(=O)c1cc2c(N)c(C(=O)Nc3cccc(C)c3C)sc2nc1C` yielded a growth at 1 µM of 8.9%.
Compound `Nc1c(C(=O)Nc2cccc3ccccc23)sc2nc3c(cc12)CN(Cc1ccccc1)CC3` has a growth at 1 µM of 19.3%.
`Cc1c(Cl)cccc1NC(=O)c1sc2nc3c(cc2c1N)CN(C)CC3` gave a growth at 1 µM of 95.3%.
For `CC(=O)c1cc2c(N)c(C(=O)Nc3ccccc3C)sc2nc1C`, the growth at 1 µM was 97.1%.
Work on `CC(=O)c1cc2c(N)c(C(=O)Nc3ccnc4ccccc34)sc2nc1C` yielded a growth at 1 µM of 91.6%.
For `COc1cccc(NC(=O)c2sc3nc(C)c(C(C)=O)cc3c2N)c1C`, the growth at 1 µM was 99.7%.
`CC(=O)c1cc2c(N)c(C(=O)Nc3cccc4ccccc34)sc2nc1C` showed a growth at 1 µM of 13.6%.
`CC(=O)c1cc2c(N)c(C(=O)Nc3cccc(Br)c3C)sc2nc1C` gave a growth at 1 µM of 11%.
For `Cc1c(Br)cccc1NC(=O)c1sc2nc3c(cc2c1N)CN(Cc1ccccc1)CC3`, the growth at 1 µM was 3.5%.
For `CC(=O)c1cc2c(N)c(C(=O)Nc3cccc(Cl)c3C)sc2nc1C`, the growth at 1 µM was 13.7%.
`Cc1c(NC(=O)c2sc3nc4c(cc3c2N)CN(Cc2ccccc2)CC4)cccc1C(F)(F)F` showed a growth at 1 µM of 61.5%.
`Cc1c(Cl)cccc1NC(=O)c1sc2nc3c(cc2c1N)COCC3` showed a growth at 1 µM of 50.9%.
With `CC(=O)c1cc2c(N)c(C(=O)Nc3ccccc3)sc2nc1C` the growth at 1 µM was 120%.
With `Cc1cccc(NC(=O)c2sc3nc4c(cc3c2N)CN(Cc2ccccc2)CC4)c1C` the growth at 1 µM was 4%.
For `Cc1nc2sc(C(=O)Nc3cccc(Cl)c3C)c(N)c2cc1C(C)O` (stereo not drawn), the growth at 1 µM was 11.7%.

System: HCT-116
Experiment: Antiproliferative activity against human HCT-116 cells assessed as cell growth at 1 uM measured after 3 days by [3H]-thymidine incorporation assay relative to control
Type: functional
Settings: HCT-116, 72 h, time 3 day, read-out: Activity
Outline: as §1
`Cc1c(Cl)cccc1NC(=O)c1sc2nc3c(cc2c1N)CN(Cc1ccccc1)CC3` showed a growth at 1 µM of 2.3%.
In the case of `CC(=O)c1cc2c(N)c(C(=O)Nc3cccc4c3OCCO4)sc2nc1C`, the growth at 1 µM was 72.5%.
`Cc1nc2sc(C(=O)Nc3cccc4ccccc34)c(N)c2cc1C(C)O` (stereo not drawn) gave a growth at 1 µM of 1.7%.
Work on `COc1ccc(NC(=O)c2sc3nc(C)c(C(C)=O)cc3c2N)cc1` yielded a growth at 1 µM of 82.9%.
For `CC(=O)c1cc2c(N)c(C(=O)Nc3cccc(C)c3C)sc2nc1C`, the growth at 1 µM was 2.1%.
`Nc1c(C(=O)Nc2cccc3ccccc23)sc2nc3c(cc12)CN(Cc1ccccc1)CC3` gave a growth at 1 µM of 4.7%.
In the case of `Cc1c(Cl)cccc1NC(=O)c1sc2nc3c(cc2c1N)CN(C)CC3`, the growth at 1 µM was 101%.
In the case of `CC(=O)c1cc2c(N)c(C(=O)Nc3ccccc3C)sc2nc1C`, the growth at 1 µM was 110%.
With `CC(=O)c1cc2c(N)c(C(=O)Nc3ccnc4ccccc34)sc2nc1C` the growth at 1 µM was 102%.
For `COc1cccc(NC(=O)c2sc3nc(C)c(C(C)=O)cc3c2N)c1C`, the growth at 1 µM was 96.8%.
`CC(=O)c1cc2c(N)c(C(=O)Nc3cccc4ccccc34)sc2nc1C` showed a growth at 1 µM of 7.8%.
For `CC(=O)c1cc2c(N)c(C(=O)Nc3cccc(Br)c3C)sc2nc1C`, the growth at 1 µM was 4%.
Compound `Cc1c(Br)cccc1NC(=O)c1sc2nc3c(cc2c1N)CN(Cc1ccccc1)CC3` has a growth at 1 µM of 1%.
`CC(=O)c1cc2c(N)c(C(=O)Nc3cccc(Cl)c3C)sc2nc1C` gave a growth at 1 µM of 10%.
`Cc1c(NC(=O)c2sc3nc4c(cc3c2N)CN(Cc2ccccc2)CC4)cccc1C(F)(F)F` gave a growth at 1 µM of 69.7%.
Work on `Cc1c(Cl)cccc1NC(=O)c1sc2nc3c(cc2c1N)COCC3` yielded a growth at 1 µM of 78.1%.
Compound `CC(=O)c1cc2c(N)c(C(=O)Nc3ccccc3)sc2nc1C` has a growth at 1 µM of 109%.
With `Cc1cccc(NC(=O)c2sc3nc4c(cc3c2N)CN(Cc2ccccc2)CC4)c1C` the growth at 1 µM was 1.5%.
For `Cc1nc2sc(C(=O)Nc3cccc(Cl)c3C)c(N)c2cc1C(C)O` (stereo not drawn), the growth at 1 µM was 2.2%.

System: MDA-MB-231
Experiment: Antiproliferative activity against human MDA-MB-231 cells assessed as cell growth inhibition measured after 3 days by [3H]-thymidine incorporation assay
Type: functional, cell-based
Settings: not given
Outline: as §1
With `Cc1c(Cl)cccc1NC(=O)c1sc2nc3c(cc2c1N)CN(Cc1ccccc1)CC3` the pIC50 was 6.82.
In the case of `Cc1nc2sc(C(=O)Nc3cccc4ccccc34)c(N)c2cc1C(C)O` (stereo not drawn), the pIC50 was 7.09.
In the case of `CC(=O)c1cc2c(N)c(C(=O)Nc3cccc(C)c3C)sc2nc1C`, the pIC50 was 6.30.
With `Nc1c(C(=O)Nc2cccc3ccccc23)sc2nc3c(cc12)CN(Cc1ccccc1)CC3` the pIC50 was 6.19.
In the case of `CC(=O)c1cc2c(N)c(C(=O)Nc3cccc4ccccc34)sc2nc1C`, the pIC50 was 6.20.
Work on `CC(=O)c1cc2c(N)c(C(=O)Nc3cccc(Br)c3C)sc2nc1C` yielded a pIC50 of 6.66.
With `Cc1c(Br)cccc1NC(=O)c1sc2nc3c(cc2c1N)CN(Cc1ccccc1)CC3` the pIC50 was 6.91.
Work on `CC(=O)c1cc2c(N)c(C(=O)Nc3cccc(Cl)c3C)sc2nc1C` yielded a pIC50 of 6.20.
Compound `Cc1c(NC(=O)c2sc3nc4c(cc3c2N)CN(Cc2ccccc2)CC4)cccc1C(F)(F)F` has a pIC50 of under 6.00.
`Cc1cccc(NC(=O)c2sc3nc4c(cc3c2N)CN(Cc2ccccc2)CC4)c1C` gave a pIC50 of 6.79.
For `Cc1nc2sc(C(=O)Nc3cccc(Cl)c3C)c(N)c2cc1C(C)O` (stereo not drawn), the pIC50 was 7.12.
